# Measured values published in ChEMBL document CHEMBL2384907, “Identification of substituted pyrimido[5,4-b]indoles as selective Toll-like receptor 4 ligands” (J Med Chem, 2013).
# The source made the active and inactive calls. No cut-off for these calls is given here.
# What was measured:
# [1] = biological target: Toll-like receptor 4/MD-2/CD14 (Homo sapiens) (UniProt O00206+Q9Y6Y9+P08571); experiment: Activation of human TLR4/MD-2/CD14 transfected in HEK293 cells at 10 uM after 20 to 24 hrs by SEAP assay; type: cell-based
# BMDC = experiment: Induction of IL6 secretion in C57BL/6 mouse TLR4 deficient BMDC cells at 10 uM after 18 hrs by ELISA; type: functional, cell-based
# Outline: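 BMDC from Tlr4–/– mice (backcrossed 10 generations onto C57BL/6) and wild-type mice incubated with 10 μM compound for 18 h; IL-6 in culture supernatants by ELISA.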
# [2] = biological target: Toll-like receptor 3 (Homo sapiens) (UniProt O15455); experiment: Activation of human TLR3 transfected in HEK293 cells at 10 uM after 20 to 24 hrs by SEAP assay; type: cell-based
# Chain of Toll-like receptor 3 (Homo sapiens) (O15455 whole entry): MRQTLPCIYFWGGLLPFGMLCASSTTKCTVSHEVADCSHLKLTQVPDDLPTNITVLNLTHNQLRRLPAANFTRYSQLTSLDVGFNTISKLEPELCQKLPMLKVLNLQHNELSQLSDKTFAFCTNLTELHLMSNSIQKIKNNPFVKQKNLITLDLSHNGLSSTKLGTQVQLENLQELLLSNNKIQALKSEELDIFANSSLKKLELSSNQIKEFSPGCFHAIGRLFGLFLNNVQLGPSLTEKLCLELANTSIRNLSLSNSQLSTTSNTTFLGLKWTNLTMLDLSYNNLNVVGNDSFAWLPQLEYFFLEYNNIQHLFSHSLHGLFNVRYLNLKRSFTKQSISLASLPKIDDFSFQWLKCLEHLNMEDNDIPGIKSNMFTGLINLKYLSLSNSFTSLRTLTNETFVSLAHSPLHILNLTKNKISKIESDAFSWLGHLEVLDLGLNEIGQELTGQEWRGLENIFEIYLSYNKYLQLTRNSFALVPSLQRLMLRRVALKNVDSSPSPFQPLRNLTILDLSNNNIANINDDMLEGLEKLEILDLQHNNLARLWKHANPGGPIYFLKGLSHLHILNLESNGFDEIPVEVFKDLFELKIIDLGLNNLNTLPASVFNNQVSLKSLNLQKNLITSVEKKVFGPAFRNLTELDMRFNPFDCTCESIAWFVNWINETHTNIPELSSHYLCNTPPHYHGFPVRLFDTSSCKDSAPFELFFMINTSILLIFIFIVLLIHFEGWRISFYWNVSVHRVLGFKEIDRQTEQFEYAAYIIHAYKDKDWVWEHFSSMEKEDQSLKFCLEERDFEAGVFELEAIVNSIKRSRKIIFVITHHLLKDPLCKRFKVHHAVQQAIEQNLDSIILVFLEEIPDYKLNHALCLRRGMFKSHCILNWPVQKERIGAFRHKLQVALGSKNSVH
# [3] = biological target: T1, Toll-like receptor 4 (Mus musculus) (UniProt Q9QUK6); experiment: Activation of mouse TLR4 transfected in HEK293 cells after 18 hrs by SEAP assay relative to N-cyclohexyl-2-(4-oxo-3-phenyl-4,5-dihydro-3H-pyrimido[5,4-b]indol-2-ylthio)acetamide; type: cell-based
# T1 sequence (whole entry): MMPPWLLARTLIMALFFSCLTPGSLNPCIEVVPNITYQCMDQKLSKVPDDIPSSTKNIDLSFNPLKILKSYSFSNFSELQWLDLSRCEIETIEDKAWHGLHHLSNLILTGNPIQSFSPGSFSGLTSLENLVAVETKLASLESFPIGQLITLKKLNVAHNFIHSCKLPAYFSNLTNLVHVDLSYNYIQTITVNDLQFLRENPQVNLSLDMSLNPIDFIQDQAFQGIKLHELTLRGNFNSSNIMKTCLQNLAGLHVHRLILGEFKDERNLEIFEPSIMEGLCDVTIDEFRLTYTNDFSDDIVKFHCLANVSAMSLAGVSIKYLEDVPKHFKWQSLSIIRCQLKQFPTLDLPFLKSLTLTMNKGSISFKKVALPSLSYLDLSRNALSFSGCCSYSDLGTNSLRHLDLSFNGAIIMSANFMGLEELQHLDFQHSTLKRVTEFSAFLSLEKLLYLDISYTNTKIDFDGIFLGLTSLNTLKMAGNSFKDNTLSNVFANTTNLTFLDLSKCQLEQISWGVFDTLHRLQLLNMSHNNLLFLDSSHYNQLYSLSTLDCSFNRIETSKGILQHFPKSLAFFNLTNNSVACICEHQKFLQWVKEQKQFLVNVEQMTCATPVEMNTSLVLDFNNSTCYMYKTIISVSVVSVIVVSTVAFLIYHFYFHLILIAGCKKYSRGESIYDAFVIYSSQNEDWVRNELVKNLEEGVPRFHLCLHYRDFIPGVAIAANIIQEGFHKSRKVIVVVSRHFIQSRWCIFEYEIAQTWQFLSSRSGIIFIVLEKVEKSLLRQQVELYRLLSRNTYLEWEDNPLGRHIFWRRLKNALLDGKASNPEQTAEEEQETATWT
# Outline: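 Mouse TLR4 HEK-Blue cells (2.5 × 10^4/well) given titrated doses 312 nM–10 μM for 18 h, 0.5% DMSO vehicle; SEAP at 630 nm. Percent-activity curves, AUC by trapezoid method, normalized to reference hit set at 100. LPS 10 ng/mL control.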
# [4] = biological target: Toll-like receptor 4 (Homo sapiens) (UniProt O00206); experiment: Activation of human TLR4 transfected in HEK293 cells after 18 hrs by SEAP assay relative to N-cyclohexyl-2-(4-oxo-3-phenyl-4,5-dihydro-3H-pyrimido[5,4-b]indol-2-ylthio)acetamide; type: cell-based; parameters: concentration or dose not given beside the values
# Chain of Toll-like receptor 4 (Homo sapiens) (O00206 whole entry): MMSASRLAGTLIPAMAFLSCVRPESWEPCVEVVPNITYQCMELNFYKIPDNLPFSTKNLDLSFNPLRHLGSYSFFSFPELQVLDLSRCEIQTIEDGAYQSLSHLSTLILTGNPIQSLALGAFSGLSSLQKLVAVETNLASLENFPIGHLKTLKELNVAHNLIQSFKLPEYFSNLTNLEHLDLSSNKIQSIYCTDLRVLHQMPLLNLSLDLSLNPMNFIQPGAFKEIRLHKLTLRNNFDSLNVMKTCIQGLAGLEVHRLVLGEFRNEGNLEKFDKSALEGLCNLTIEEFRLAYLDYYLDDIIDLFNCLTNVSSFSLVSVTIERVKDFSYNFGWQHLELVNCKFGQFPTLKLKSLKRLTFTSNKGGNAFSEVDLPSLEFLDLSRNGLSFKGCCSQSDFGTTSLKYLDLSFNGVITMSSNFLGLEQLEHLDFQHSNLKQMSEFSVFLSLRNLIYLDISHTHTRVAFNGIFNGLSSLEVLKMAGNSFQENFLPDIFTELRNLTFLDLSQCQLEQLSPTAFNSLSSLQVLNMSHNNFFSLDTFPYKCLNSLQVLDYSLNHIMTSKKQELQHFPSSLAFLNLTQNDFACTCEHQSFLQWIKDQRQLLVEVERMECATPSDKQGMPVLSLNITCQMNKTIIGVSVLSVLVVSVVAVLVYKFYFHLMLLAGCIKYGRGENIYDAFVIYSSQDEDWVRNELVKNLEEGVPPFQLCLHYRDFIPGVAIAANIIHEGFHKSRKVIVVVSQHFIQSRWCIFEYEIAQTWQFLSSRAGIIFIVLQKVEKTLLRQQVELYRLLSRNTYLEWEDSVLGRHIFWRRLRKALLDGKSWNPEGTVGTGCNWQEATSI
# Outline: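 Human TLR4 HEK-Blue cells (2.5 × 10^4/well) given compound at 10 μM for 18 h, 0.5% DMSO vehicle; SEAP in supernatant read at 630 nm, normalized to reference hit set at 100. LPS 10 ng/mL positive control.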
# [5] = biological target: Toll-like receptor 5 (Homo sapiens) (UniProt O60602); experiment: Activation of human TLR5 transfected in HEK293 cells at 10 uM after 20 to 24 hrs by SEAP assay; type: cell-based
# Chain of Toll-like receptor 5 (Homo sapiens) (O60602 whole entry): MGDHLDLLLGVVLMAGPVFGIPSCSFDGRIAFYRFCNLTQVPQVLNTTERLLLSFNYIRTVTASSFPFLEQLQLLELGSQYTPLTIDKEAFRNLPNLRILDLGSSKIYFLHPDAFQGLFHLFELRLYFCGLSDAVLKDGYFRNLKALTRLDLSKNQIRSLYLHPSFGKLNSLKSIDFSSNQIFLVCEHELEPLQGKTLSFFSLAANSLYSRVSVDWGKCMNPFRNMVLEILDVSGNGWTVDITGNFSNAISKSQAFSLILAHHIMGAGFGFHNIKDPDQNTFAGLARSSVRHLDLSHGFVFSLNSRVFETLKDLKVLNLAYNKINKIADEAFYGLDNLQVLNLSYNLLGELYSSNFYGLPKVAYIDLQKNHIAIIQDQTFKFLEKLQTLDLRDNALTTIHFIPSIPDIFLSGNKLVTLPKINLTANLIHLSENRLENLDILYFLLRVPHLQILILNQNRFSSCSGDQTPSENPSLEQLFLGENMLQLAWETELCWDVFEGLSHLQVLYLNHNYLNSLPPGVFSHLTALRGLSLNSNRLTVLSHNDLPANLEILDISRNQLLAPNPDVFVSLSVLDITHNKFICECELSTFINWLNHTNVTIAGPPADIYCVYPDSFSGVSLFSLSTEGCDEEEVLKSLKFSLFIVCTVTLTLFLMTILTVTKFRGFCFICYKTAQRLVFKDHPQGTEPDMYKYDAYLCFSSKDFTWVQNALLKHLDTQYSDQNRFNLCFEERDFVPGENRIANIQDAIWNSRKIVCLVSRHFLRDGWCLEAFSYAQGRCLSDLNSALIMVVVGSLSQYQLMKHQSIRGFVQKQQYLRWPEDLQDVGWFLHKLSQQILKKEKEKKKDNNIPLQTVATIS
# [6] = biological target: T2, Toll-like receptor 7 (Homo sapiens) (UniProt Q9NYK1); experiment: Activation of human TLR7 transfected in HEK293 cells at 10 uM after 20 to 24 hrs by SEAP assay; type: cell-based
# T2 sequence (whole entry): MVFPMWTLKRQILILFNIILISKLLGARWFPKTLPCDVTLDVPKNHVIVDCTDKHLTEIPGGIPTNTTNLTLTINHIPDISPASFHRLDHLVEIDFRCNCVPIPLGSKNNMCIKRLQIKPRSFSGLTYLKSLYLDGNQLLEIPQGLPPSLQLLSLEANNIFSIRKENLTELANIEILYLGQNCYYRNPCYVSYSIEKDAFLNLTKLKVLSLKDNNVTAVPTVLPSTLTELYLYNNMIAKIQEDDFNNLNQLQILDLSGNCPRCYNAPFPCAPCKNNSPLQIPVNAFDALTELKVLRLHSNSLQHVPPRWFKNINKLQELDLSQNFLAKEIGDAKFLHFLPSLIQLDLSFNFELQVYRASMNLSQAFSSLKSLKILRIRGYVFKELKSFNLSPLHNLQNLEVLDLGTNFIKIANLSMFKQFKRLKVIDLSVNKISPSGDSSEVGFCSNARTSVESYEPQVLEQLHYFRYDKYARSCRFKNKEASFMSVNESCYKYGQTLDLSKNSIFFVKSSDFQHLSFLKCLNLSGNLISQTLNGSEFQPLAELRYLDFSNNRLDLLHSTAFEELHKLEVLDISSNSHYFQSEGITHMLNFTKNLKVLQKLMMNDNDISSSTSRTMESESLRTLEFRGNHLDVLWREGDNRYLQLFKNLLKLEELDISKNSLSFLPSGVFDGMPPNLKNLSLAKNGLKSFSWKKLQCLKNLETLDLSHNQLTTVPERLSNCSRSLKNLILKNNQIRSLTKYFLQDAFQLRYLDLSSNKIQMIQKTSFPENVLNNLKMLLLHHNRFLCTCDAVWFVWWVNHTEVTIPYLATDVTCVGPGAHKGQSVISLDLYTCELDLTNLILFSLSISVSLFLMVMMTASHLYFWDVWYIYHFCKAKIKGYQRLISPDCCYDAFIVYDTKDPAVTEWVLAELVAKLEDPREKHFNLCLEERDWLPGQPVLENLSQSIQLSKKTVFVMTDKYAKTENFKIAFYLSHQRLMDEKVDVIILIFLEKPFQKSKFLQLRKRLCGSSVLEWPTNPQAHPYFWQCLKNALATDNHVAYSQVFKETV
smiles,measurement,setting,value
O=C(CSc1nc2c([nH]c3ccccc32)c(=O)n1-c1ccccc1)NC1CCCCC1,Activity,[1],Active
same,Activity,BMDC,inactive
same,Activity,[2],inactive
same,Activity,[3],100%
same,Activity,[4],100%
same,Activity,[5],inactive
same,Activity,[6],inactive
